In data set [1] the test system is Bel-7402. In words: Induction of apoptosis in human Bel7402 cells assessed as viable cells at 1 nM after 72 hrs by Annexin V/propidium iodide staining based flow cytometric analysis (reference value: 92.4%). In kind it is functional. To be noted: Bel-7402, 72 h, read-out: Activity.
Data set [2] deals with Bel-7402. In words: Induction of necrosis in human Bel7402 cells after 72 hrs by trypan blue exclusion assay. Type of data set: functional, cell-based. Put shortly:
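BEL-7402 cells seeded at 5 × 10⁴ per well, exposed to compounds 72 h; trypsinized, stained with 0.4% Trypan blue (9:1 dilution) for 3 min; unstained (viable) and stained (necrotic) cells counted separately on a hemocytometer.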

The test system of data set [3] is Bel-7402. In words: Cell cycle arrest in human Bel7402 cells assessed as accumulation in S-phase after 24 hrs by propidium iodide staining-based flow cytometry. In kind it is functional. Put shortly:
(§1)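 BEL-7402 cells exposed for 24 h, then fixed in 70% ethanol at −20 °C for ≥1 h. Stained with 50 μg/mL propidium iodide plus 10 μg/mL RNase A for 30 min in the dark at room temperature. DNA content read by flow cytometry on ≥1.0 × 10⁴ cells per sample.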
(Flow cytometry measures light scatter and fluorescence of single cells or particles in a stream.)

For data set [4], the system named is Bel-7402. In words: Induction of apoptosis in human Bel7402 cells assessed as necrotic cells at 1 nM after 72 hrs by Annexin V/propidium iodide staining based flow cytometric analysis (reference value: 0.38%). In kind it is functional.
The test system of data set [5] is Bel-7402. In words: Cell cycle arrest in human Bel7402 cells assessed as delay in progression of S-phase to G2-phase at 10 nM pre-treated with aphidicolin for 16 hrs followed by compound addition measured up to 24 hrs by propidium iodide staining-based flow cytometric method. In kind it is functional. Put shortly:
(§2)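 Exponentially growing cells synchronized in early S phase with 0.2 μg/mL aphidicolin for 16 h. Cells released into fresh medium with or without compound for set times. Ethanol-fixed, stained with PI/RNase, and cell cycle distribution read by flow cytometry. Representative of three independent experiments.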

Data set [6] deals with MRC5. In words: Antiproliferative activity against human MRC5 cells assessed as reduction in viability after 72 hrs by SRB assay. Type of data set: cell-based. To be noted: MRC5, 72 h. An outline of the steps: (§3)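 Cells seeded and dosed in triplicate for 72 h. Suspension lines (HL-60, K-562, K562/ADR, HL-60/MX2) were read by MTT: 5 mg/mL MTT stock added, 4 h at 37 °C, formazan dissolved in 10% SDS/5% isobutanol/10 mM HCl, A570. Adherent lines were read by SRB: fixed with cold 10% TCA, stained with 0.4% SRB in 1% acetic acid, A540. IC50 from four-parameter logistic fit; mean of ≥3 independent experiments.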
For orientation: Sulforhodamine B stains cellular protein and so reports cell mass.

For data set [7], the system named is Bel-7402. In words: Inhibition of DNA synthesis in human Bel7402 cells assessed as BrdU incorporation at 1 nM preincubated for 1 hr followed by BrdU addition for 30 mins by FITC/propidium iodide staining based flow cytometry (reference value: 35.5%). In kind it is functional. More on the design: scale not given: the % may be the effect or the level left. Put shortly:
(§4)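 BEL-7402 cells (3 × 10⁵ per well) exposed to compounds 1 h, then labeled with 10 μM BrdU for 30 min; trypsinized, fixed in 70% ethanol at −20 °C ≥1 h, 2 N HCl 20 min, neutralized with 0.1 M borate, stained with anti-BrdU-FITC plus PI 30 min; BrdU-positive cells quantified by flow cytometry; three independent experiments, mean + SD.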
(Incorporation of labelled thymidine or its analogues reports DNA synthesis.)

Data set [8] can be described thus: Antiproliferative activity against human MRC9 cells assessed as reduction in viability after 72 hrs by SRB assay. Type of data set: cell-based. The note with it: MRC9, 72 h. An outline of the steps: as §3
The test system of data set [9] is Bel-7402. In words: Induction of apoptosis in human Bel7402 cells assessed as necrotic cells at 10 nM after 72 hrs by Annexin V/propidium iodide staining based flow cytometric analysis (reference value: 0.38%). In kind it is functional.
Data set [10] has as its system KB. In words: Cell cycle arrest in human KB/VCR cells assessed as delay in progression of S-phase to G2-phase at 10 nM pre-treated with aphidicolin for 16 hrs followed by compound addition measured up to 12 hrs by propidium iodide staining-based flow cytometric method. In kind it is functional. An outline of the steps:
as §2

Data set [11] has as its system Bel-7402. In words: Induction of apoptosis in human Bel7402 cells assessed as late apoptotic cells at 10 nM after 72 hrs by Annexin V/propidium iodide staining based flow cytometric analysis (reference value: 3.6%). Type of data set: functional. Put shortly:
(§5)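 BEL-7402 cells (3 × 10⁵ per well, 6-well plates) exposed for 72 h. Harvested, PBS-washed, resuspended in cold binding buffer with annexin V–FITC and PI, and stained 15 min in the dark at room temperature. Early apoptotic, late apoptotic and necrotic fractions quantified by flow cytometry.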

In data set [12] the test system is Bel-7402. In words: Induction of apoptosis in human Bel7402 cells assessed as viable cells at 10 nM after 72 hrs by Annexin V/propidium iodide staining based flow cytometric analysis (reference value: 92.4%). To be noted: Bel-7402, 72 h, read-out: Activity. In kind it is functional.
Data set [13] can be described thus: Cytotoxicity against Sprague-Dawley rat primary neuronal cells assessed as reduction in cell viability after 24 hrs by MTT assay. Type of data set: cell-based.
Data set [14] has as its system Bel-7402. In words: Cell cycle arrest in human Bel7402 cells assessed as delay in progression of S-phase to G2-phase at 0.1 to 1 uM pre-treated with aphidicolin for 16 hrs followed by compound addition measured up to 24 hrs by propidium iodide staining-based flow cytometric method. In kind it is functional. An outline of the steps:
as §2

The test system of data set [15] is Bel-7402. In words: Induction of apoptosis in human Bel7402 cells assessed as necrotic cells at 1 uM after 72 hrs by Annexin V/propidium iodide staining based flow cytometric analysis (reference value: 0.38%). Type of data set: functional.
The nature of data set [16]: Growth inhibition of human KB-MDR cells after 8 days by methylene blue-staining based spectrophotometry. In kind it is functional. The note with it: 192 h.
The test system of data set [17] is Bel-7402. In words: Induction of DNA damage in human Bel7402 cells assessed as increase in CHK1 phosphorylation at Ser345 residue at 0.1 to 10 uM after 1 hr by Western blot analysis. In kind it is functional, cell-based. An outline of the steps: (§6)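 BEL-7402 cells (1.5 × 10⁵ per well, 12-well plates) exposed to compounds for 1 h. Phospho-Chk1 Ser345, phospho-Chk2 Thr68 and γH2AX detected by Western blot. Camptothecin at 1 μM served as the DNA-damage reference.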

For data set [18], the system named is Bel-7402. In words: Induction of apoptosis in human Bel7402 cells assessed as early apoptotic cells at 10 uM after 72 hrs by Annexin V/propidium iodide staining based flow cytometric analysis (reference value: 3.66%). Type of data set: functional. An outline of the steps: as §5
Data set [19] relates to Bel-7402. In words: Inhibition of DNA synthesis in human Bel7402 cells assessed as BrdU incorporation at 1 uM preincubated for 1 hr followed by BrdU addition for 30 mins by FITC/propidium iodide staining based flow cytometry (reference value: 35.5%). More on the design: scale not given: the % may be the effect or the level left. Type of data set: functional. Put shortly: as §4

Data set [20] relates to Bel-7402. In words: Cell cycle arrest in human Bel7402 cells assessed as accumulation in S-phase at 0.012 to 1 uM after 24 hrs by propidium iodide staining-based flow cytometry. Type of data set: functional. Put shortly:
as §1

The test system of data set [21] is Bel-7402. In words: Induction of apoptosis in human Bel7402 cells assessed as necrotic cells at 10 uM after 72 hrs by Annexin V/propidium iodide staining based flow cytometric analysis (reference value: 0.38%). Type of data set: functional.
Data set [22] concerns Bel-7402. In words: Induction of DNA damage in human Bel7402 cells assessed as increase in CHK2 phosphorylation at Thr68 residue at 0.1 to 10 uM after 1 hr by Western blot analysis. Type of data set: functional, cell-based. Put shortly: as §6
Data set [23] has as its system Bel-7402. In words: Inhibition of DNA synthesis in human Bel7402 cells assessed as BrdU incorporation at 10 uM preincubated for 1 hr followed by BrdU addition for 30 mins by FITC/propidium iodide staining based flow cytometry (reference value: 35.5%). Type of data set: functional. Details: scale not given: the % may be the effect or the level left. Put shortly: as §4

For data set [24], the system named is Bel-7402. In words: Induction of apoptosis in human Bel7402 cells assessed as viable cells at 10 uM after 72 hrs by Annexin V/propidium iodide staining based flow cytometric analysis (reference value: 92.4%). In kind it is functional. To be noted: Bel-7402, 72 h, read-out: Activity.

The source made the active and inactive calls. The rule behind the calls is not given here.

Broadly, the IC50 is the concentration at which inhibition is half-maximal. On to `COc1cc2c3c(c4ccc(O)cc4c2cc1OC)CN1CCCC[C@@H]1C3`, for which, in data set [1], the viability at 0.001 µM turned out to be 94.4%. Moreover, the Activity entry is “Dose-dependent effect” in [2]; “Dose-dependent effect” in data set [3]; 0.39% in data set [4]; 28.6% in [7]; 0.94% in data set [9]; 14.2% in data set [11]. In addition, the result in [5] and in data set [10] was Active. For the same compound, the half-inhibitory concentration (IC50) in data set [6] is 2.6 nM; in data set [8], 2.2 nM. The viability at 0.01 µM in data set [12] was found to be 81%. The “inhibition (INH)” value in data set [13] is given as “Dose-dependent effect”.
In general, GI50 refers to the concentration that inhibits growth by half. Take `COc1cc2c3c(c4cc(OC)c(OC)cc4c2cc1OC)[C@H](O)[C@@H]1CCCN1C3`: the result in [14] and in data set [20] was Active. Moreover, the Activity was 0.81% in data set [15]; 2.06% in data set [18]; 8.01% in data set [19]; 1.39% in [21]; 1.9% in data set [23]. The compound also registered a GI50 in data set [16] of 30 nM. Also, the result in data set [17] and in [22] was inactive. The viability at 10 µM in data set [24] is 85.1%.

(Values after ChEMBL document CHEMBL4049418, “6-OH-Phenanthroquinolizidine Alkaloid and Its Derivatives Exert Potent Anticancer Activity by Delaying S Phase Progression” (J Med Chem, 2017).)
